Settings in all cases: in vivo
Series [1] is filed under the species Mus musculus. The experiment in a line: Distribution of compound in lungs tissue of mice after 24 hr injection time was determined. The series is classed as ADME, organism-based, Lung. In outline:
(§1)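 Healthy athymic nude mice (balb/c nu/nu, 20–25 g, both sexes) received 50–400 KBq radioiodinated bisphosphonate in 100 µL phosphate buffer pH 6–7 by tail-vein injection. Three animals were sacrificed per time point. Tissues were excised, weighed and gamma-counted. Values are % injected dose per gram tissue, mean ± 1 SD, n = 3.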

Series [2] is filed under the species Mus musculus. The experiment in a line: Distribution of compound in skull tissue of mice after 24 hr injection time was determined. The class given is ADME, organism-based. In outline: as §1
For series [3], the species on record is Mus musculus. In words: Distribution of compound in kidneys tissue of mice after 24 hr injection time was determined. The class given is ADME, organism-based, Kidney. In outline: as §1
The species entered for series [4] is Mus musculus. In words: Distribution of compound in liver tissue of mice after 24 hr injection time was determined. The class given is ADME, organism-based. In outline: as §1
The species named for series [5] is Mus musculus. In words: Distribution of compound in heart tissue of mice after 24 hr injection time was determined. The class given is ADME, organism-based. Summed up:
as §1

For series [6], the species on record is Mus musculus. In words: Distribution of compound in intestine tissue of mice after 24 hr injection time was determined. The class given is ADME, organism-based. In outline:
as §1

The species entered for series [7] is Mus musculus. The experiment in a line: Distribution of compound in spleen tissue of mice after 24 hr injection time was determined. The class given is ADME, organism-based. Summed up: as §1
The species entered for series [8] is Mus musculus. In words: Distribution of compound in stomach tissue of mice after 24 hr injection time was determined. The class given is ADME, organism-based. Summed up:
as §1

The species named for series [9] is Mus musculus. In words: Distribution of compound in thyroid tissue of mice after 24 h injection time was determined. The class given is ADME, organism-based, Thyroid gland. Summed up: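 Healthy athymic nude balb/c nu/nu mice (20–25 g) received 50–400 KBq radioiodinated bisphosphonate in 100 μL phosphate buffer, pH 6–7, by tail-vein injection. Three animals were sacrificed per time point. Thyroid-containing tissue was excised, weighed and gamma-counted. Values are % of injected dose, mean ± 1 SD of three mice.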

The species named for series [10] is Mus musculus. In words: Distribution of compound in blood tissue of mice after 24 hr injection time was determined. The series is classed as ADME, organism-based. In outline: as §1
For series [11], the species on record is Mus musculus. In words: Distribution of compound in femur tissue of mice after 24 hr injection time was determined. The class given is ADME, organism-based. In outline:
as §1

With `O=P(O)(O)C(NCCc1cccc(I)c1)P(=O)(O)O`, the Injected in the series filed under Mus musculus [1] was found to be 0.67%; in the series listed under Mus musculus [2] it was 0.91%; in the series listed under Mus musculus [3], 0.4%; in the series listed under Mus musculus [4] it was 5.57%; in the series listed under Mus musculus [5], 0.19%; in the series filed under Mus musculus [6], 0.1%. Further, the Injected was 2.49% in the series filed under Mus musculus [7]; 0.07% in the series listed under Mus musculus [8]; 0.02% in the series filed under Mus musculus [9]; 0.18% in the series listed under Mus musculus [10]; 1.39% in the series filed under Mus musculus [11].

For `O=P(O)(O)C(CCc1cccc(I)c1)P(=O)(O)O`, the Injected in the series filed under Mus musculus [1] was found to be 0.21%; in the series listed under Mus musculus [2], 10.36%; in the series filed under Mus musculus [3], 0.85%; in the series filed under Mus musculus [4], 0.35%; in the series filed under Mus musculus [5] it was 0.06%; in the series filed under Mus musculus [6] it was 0.05%. Also, the Injected was 0.17% in the series filed under Mus musculus [7]; 0.04% in the series filed under Mus musculus [8]; 0.02% in the series listed under Mus musculus [9]; 0.02% in the series filed under Mus musculus [10]; 8.84% in the series filed under Mus musculus [11].

Source of the values: ChEMBL document CHEMBL1145833, “Studies on the synthesis and biological properties of non-carrier-added [(125)I and (131)I]-labeled arylalkylidenebisphosphonates: potent bone-seekers for diagnosis and therapy of malignant osseous lesions” (J Med Chem, 2003).
